Experimental data as given in ChEMBL document CHEMBL3804776, “Synthesis and Evaluation of Macrocyclic Peptide Aldehydes as Potent and Selective Inhibitors of the 20S Proteasome” (ACS Med Chem Lett, 2016).
Active and inactive are the calls of the source. The calls are words filed in the database; no cut-off is given here. Residues, ends and D or L forms follow the SMILES beside them. *: point of attachment. Cbz = O=C(OCc1ccccc1)*

Columns and labels:
[1] = Selectivity ratio of Ki for human liver cathepsin B to Ki for chymotrypsin-like activity of rabbit 20S proteasome
[2] = target: T1, Calpain-2 catalytic subunit (Homo sapiens, UniProt P17655); test: Inhibition of m-calpain (unknown origin) using Suc-LY-AMC as substrate by fluorometric assay
T1 sequence (P17655 whole entry): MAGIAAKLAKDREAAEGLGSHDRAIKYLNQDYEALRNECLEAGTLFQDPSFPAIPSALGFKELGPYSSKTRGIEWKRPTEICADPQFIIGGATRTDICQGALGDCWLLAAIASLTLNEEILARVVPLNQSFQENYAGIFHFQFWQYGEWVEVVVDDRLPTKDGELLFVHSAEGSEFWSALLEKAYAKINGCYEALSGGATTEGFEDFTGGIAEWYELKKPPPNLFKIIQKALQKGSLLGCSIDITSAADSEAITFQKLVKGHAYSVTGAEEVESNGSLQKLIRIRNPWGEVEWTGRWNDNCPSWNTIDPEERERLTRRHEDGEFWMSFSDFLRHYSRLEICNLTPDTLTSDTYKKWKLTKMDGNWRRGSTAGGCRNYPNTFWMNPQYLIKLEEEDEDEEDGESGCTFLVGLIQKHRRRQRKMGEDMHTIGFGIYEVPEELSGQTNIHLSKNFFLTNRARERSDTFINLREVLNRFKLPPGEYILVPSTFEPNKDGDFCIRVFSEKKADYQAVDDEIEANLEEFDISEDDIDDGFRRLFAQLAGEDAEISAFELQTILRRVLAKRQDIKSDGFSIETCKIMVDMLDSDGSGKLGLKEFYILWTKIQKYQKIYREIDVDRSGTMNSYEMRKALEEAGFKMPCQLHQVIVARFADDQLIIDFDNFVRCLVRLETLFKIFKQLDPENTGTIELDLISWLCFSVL

[3] = Selectivity ratio of Ki for m-calpain (unknown origin) to Ki for chymotrypsin-like activity of rabbit 20S proteasome
Cathepsin B [4] = target: T2, Cathepsin B (Homo sapiens, UniProt P07858); test: Inhibition of human liver cathepsin B using Cbz-RR-AMC as substrate by fluorometric assay
Homo sapiens = species on record: Homo sapiens; test: Inhibition of chymotrypsin (unknown origin) using Suc-LLVY-AMC as substrate at 100 uM by fluorometric assay
Procedure, shortened: (§1)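 Fluorometric kinetic enzyme assay run at a single inhibitor concentration of 100 μM. The outcome was scored as whether inhibition occurred at that concentration.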

[5] = Inhibition of chymotrypsin-like activity of rabbit 20S proteasome using Suc-LLVY-AMC substrate incubated at 37 degC by fluorometric assay; design: species or system Oryctolagus cuniculus
HeLa [6] = test: Inhibition of 26S proteasome in TNFalpha-induced human HeLa cells assessed as reduction in IkappaBalpha degradation at 20 uM preincubated for 2 hrs followed by TNFalpha stimulation by Western blot analysis; assay type: cell-based
Procedure, shortened: (§2)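 HeLa cells were preincubated for 2 h with 20 μM compound before TNFα stimulation. IκBα S32/36 phosphorylation and IκBα levels were assessed by Western blot (β-actin loading control). NF-κB DNA binding was measured by electrophoretic mobility shift assay.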

Oryctolagus cuniculus [7] = species on record: Oryctolagus cuniculus; test: Inhibition of trypsin-like activity of rabbit 20S proteasome using Cbz-ARR-AMC substrate at 100 uM incubated at 37 degC by fluorometric assay; procedure, shortened: as §1
Oryctolagus cuniculus [8] = species on record: Oryctolagus cuniculus; test: Inhibition of PGPH-like activity of rabbit 20S proteasome using Cbz-LLE-AMC substrate at 100 uM incubated at 37 degC by fluorometric assay; procedure, shortened: as §1
HeLa [9] = test: Inhibition of 26S proteasome in IL1beta-induced human HeLa cells assessed as reduction in IkappaBalpha degradation at 20 uM preincubated for 2 hrs followed by IL1beta stimulation by Western blot analysis; assay type: cell-based
Procedure, shortened: (§3)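 HeLa human cervix carcinoma cells were pretreated with compound at 20 μM for 2 h, then stimulated with IL-1β. Read-outs were Western blot for IκBα phosphorylation (S32/36) and IκBα degradation, with β-actin as loading control, and EMSA for NF-κB DNA binding.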

HeLa [10] = test: Inhibition of 26S proteasome in TNFalpha-induced human HeLa cells assessed as reduction in NFkappaB-DNA binding at 20 uM preincubated for 2 hrs followed by TNFalpha stimulation by EMSA; assay type: cell-based; procedure, shortened: as §2
HeLa [11] = test: Inhibition of 26S proteasome in TNFalpha-induced human HeLa cells assessed as phosphorylation of IkappaBalpha at 20 uM preincubated for 2 hrs followed by TNFalpha stimulation by Western blot analysis; assay type: cell-based; procedure, shortened: as §2
HeLa [12] = test: Inhibition of 26S proteasome in TNFalpha-induced human HeLa cells assessed as reduction in NFkappaB-DNA binding at 300 nM to 20 uM preincubated for 2 hrs followed by TNFalpha stimulation by EMSA; assay type: cell-based
Procedure, shortened: (§4)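 Dose-response in HeLa cells: compound at 0.1, 0.3, 1, 3, 10 and 20 μM before TNFα stimulation, with handling as in the single-dose experiment. Accumulation of phospho-IκBα (S32/36) was measured by Western blot with β-actin as loading control. NF-κB DNA binding was measured by EMSA.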

HeLa [13] = test: Inhibition of 26S proteasome in IL1beta-induced human HeLa cells assessed as reduction in NFkappaB-DNA binding at 20 uM preincubated for 2 hrs followed by IL1beta stimulation by EMSA; assay type: cell-based; procedure, shortened: as §3
HeLa [14] = test: Inhibition of 26S proteasome in IL1beta-induced human HeLa cells assessed as reduction in IkappaBalpha degradation at 300 nM to 20 uM preincubated for 2 hrs followed by IL1beta stimulation
HeLa [15] = test: Inhibition of 26S proteasome in IL1beta-induced human HeLa cells assessed as phosphorylation of IkappaBalpha at 20 uM preincubated for 2 hrs followed by IL1beta stimulation by Western blot analysis; assay type: cell-based; procedure, shortened: as §3
HeLa [16] = test: Inhibition of 26S proteasome in TNFalpha-induced human HeLa cells assessed as accumulation of phosphorylated IkappaBalpha at 300 nM to 20 uM preincubated for 2 hrs followed by TNFalpha stimulation by Western blot analysis; assay type: cell-based; procedure, shortened: as §4
[17] = target: T3, Calpain-2 catalytic subunit (Homo sapiens) (UniProt P17655); test: Inhibition of m-calpain (unknown origin) using Suc-LY-AMC as substrate at 100 uM by fluorometric assay; procedure, shortened: as §1
T3 sequence (whole entry): T1 sequence (P17655 whole entry)

Cathepsin B [18] = target: T2, Cathepsin B; test: Inhibition of human liver cathepsin B using Cbz-RR-AMC as substrate at 100 uM by fluorometric assay; procedure, shortened: as §1
[19] = Inhibition of trypsin-like activity of rabbit 20S proteasome using Cbz-ARR-AMC substrate incubated at 37 degC by fluorometric assay; design: species or system Oryctolagus cuniculus
[20] = Inhibition of PGPH-like activity of rabbit 20S proteasome using Cbz-LLE-AMC substrate incubated at 37 degC by fluorometric assay; design: species or system Oryctolagus cuniculus

SMILES | Ratio Ki [1] | Ki [2] [nM] | Ratio Ki [3] | Ki (Cathepsin B [4]) [nM] | inhibition (Homo sapiens) | Ki [5] [nM] | inhibition (Oryctolagus cuniculus [7]) | inhibition (Oryctolagus cuniculus [8]) | inhibition [17] | inhibition (Cathepsin B [18]) | inhibition (HeLa [6]) | inhibition (HeLa [9]) | inhibition (HeLa [10]) | inhibition (HeLa [11]) | inhibition (HeLa [12]) | inhibition (HeLa [13]) | inhibition (HeLa [14]) | inhibition (HeLa [15]) | inhibition (HeLa [16]) | also measured
COc1ccc(C[C@@H]2NC(=O)[C@@H](NC(=O)OCc3ccccc3)Cc3ccc([N+](=O)[O-])c(c3)Oc3ccc(cc3)C[C@@H](C(=O)N[C@H](C=O)CC(C)C)NC2=O)cc1 | 550 | 2980 | 55 | 30300 | inactive | 54.5 | inactive | inactive | – | – | Active | Active | Active | Active | Active | Active | Active | Active | Active | –
CC(C)C[C@@H](C=O)NC(=O)[C@@H]1Cc2ccc(cc2)Oc2cc(ccc2[N+](=O)[O-])C[C@H](NC(=O)OCc2ccccc2)C(=O)N[C@@H](CC(C)C)C(=O)N1 | – | 2030 | 8 | 3050 | inactive | 241 | – | inactive | – | – | Active | Active | Active | Active | Active | Active | Active | Active | Active | Ki [19]: 8040 nM
CC(C)C[C@@H](C=O)NC(=O)[C@H](CC(C)C)NC(=O)[C@H](CC(C)C)NC(=O)OCc1ccccc1 [MG-132] (Cbz-Leu-Leu-Leu-aldehyde) | 4 | 653 | 10 | 230 | inactive | 63.5 | inactive | – | – | – | Active | Active | Active | Active | Active | Active | Active | Active | Active | Ki [20]: 3700 nM

The next compounds have a lower Ki [5] than those just listed; values first:

Ratio Ki [1] | Ki [2] [nM] | Ratio Ki [3] | Ki (Cathepsin B [4]) [nM] | inhibition (Homo sapiens) | Ki [5] [nM] | inhibition (Oryctolagus cuniculus [7]) | inhibition (Oryctolagus cuniculus [8]) | inhibition [17] | inhibition (Cathepsin B [18]) | SMILES | inhibition (HeLa [6]) | inhibition (HeLa [9]) | inhibition (HeLa [10]) | inhibition (HeLa [11]) | inhibition (HeLa [12]) | inhibition (HeLa [13]) | inhibition (HeLa [14]) | inhibition (HeLa [15]) | inhibition (HeLa [16]) | also measured
80 | 1710 | 61 | 2290 | inactive | 28 | – | – | – | – | COc1ccc(C[C@H](NC(=O)[C@H](Cc2ccccc2)NC(=O)OCc2ccccc2)C(=O)N[C@@H](Cc2ccccc2)C(=O)N[C@H](C=O)CC(C)C)cc1 (Cbz-FY(Me)FL-aldehyde) | – | – | – | – | – | – | – | – | – | –
– | – | – | – | inactive | 25.5 | – | – | inactive | inactive | CC(C)C[C@H](NC(=O)[C@H](CCc1ccccc1)NC(=O)CN1CCOCC1)C(=O)N[C@@H](Cc1ccccc1)C(=O)N[C@@H](CC(C)C)C(=O)[C@@]1(C)CO1 [CARFILZOMIB] | – | – | – | – | – | – | – | – | – | –
– | – | – | – | inactive | 24 | – | – | inactive | inactive | CC(C)C[C@H](NC(=O)[C@H](Cc1ccccc1)NC(=O)c1cnccn1)B(O)O [BORTEZOMIB] | – | – | – | – | – | – | – | – | – | –
